MEKK2wt PB1 HTS: raises or lowers MEK5 binding to wildtype human MEKK2 PB1 domain. bead flow cytometry, Alexa488-MEK5 binding to MEKK2 WT; actives lie on both sides. binding response (% of control), % at 10 µM. 290,000 tested, 1.1% active; in the data active = binding response below about 67% or above about 130%
MEKK2 mut-MEK5: signal of MEK5 binding to mutant human MEKK2 PB1 domain; bead flow cytometry, Alexa488-MEK5 binding to MEKK2 mutant; percent response, % at 10 µM; 290,000 tested, 0.35% active; AID 1530; in the data active = percent response above about 24%, passing the limit was not always enough
MEKK3 PB1 HTS: raises or lowers MEK5 binding to the human MEKK3 PB1 domain. bead-based flow cytometry, Alexa488-MEK5 binding to MEKK3; actives lie on both sides; 0 = blocked by unlabeled MEK5, 100 = vehicle. 290,000 tested, 1.4% active. binding response (% of control), % at 10 µM. AID 1529;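 active = binding response more than 3 SD above or below the average of its plate-row segment, actives on both sides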;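 note: Alexa488 bead fluorescence after subtracting the streptavidin-only scavenger bead signal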
UBC13 polyUb: inhibitors of human UBC13 polyubiquitin chain formation; TR-FRET; inhibition, % at 20 µM; 330,000 tested, 0.47% active; AID 485273; in the data active = inhibition above about 45%, passing the limit was not always enough
PREPL inh: human PREPL enzyme inhibition. Q4J6C6. recombinant PREPL, fluorescence polarization activity-based probe. inhibition, % at 5.96 µM. 320,000 tested, 0.68% active. AID 2751; in the data active = inhibition above about 43%;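 note: 0% = enzyme with DMSO and 100% = wells lacking enzyme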
Apaf1 inhib: blocks human Apaf-1 apoptosome activity; AID 489030; reconstituted apoptosome caspase-3 activity, DEVD-Rh110 fluorescence; inhibition, % at 20 µM; 330,000 tested, 0.71% active; O14727; active = inhibition of at least 40% at 20 µM;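 note: plate controls were DMSO wells for no effect and DEVD-CHO caspase inhibitor wells for full effect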
Target sequence (O14727 whole entry, looked up): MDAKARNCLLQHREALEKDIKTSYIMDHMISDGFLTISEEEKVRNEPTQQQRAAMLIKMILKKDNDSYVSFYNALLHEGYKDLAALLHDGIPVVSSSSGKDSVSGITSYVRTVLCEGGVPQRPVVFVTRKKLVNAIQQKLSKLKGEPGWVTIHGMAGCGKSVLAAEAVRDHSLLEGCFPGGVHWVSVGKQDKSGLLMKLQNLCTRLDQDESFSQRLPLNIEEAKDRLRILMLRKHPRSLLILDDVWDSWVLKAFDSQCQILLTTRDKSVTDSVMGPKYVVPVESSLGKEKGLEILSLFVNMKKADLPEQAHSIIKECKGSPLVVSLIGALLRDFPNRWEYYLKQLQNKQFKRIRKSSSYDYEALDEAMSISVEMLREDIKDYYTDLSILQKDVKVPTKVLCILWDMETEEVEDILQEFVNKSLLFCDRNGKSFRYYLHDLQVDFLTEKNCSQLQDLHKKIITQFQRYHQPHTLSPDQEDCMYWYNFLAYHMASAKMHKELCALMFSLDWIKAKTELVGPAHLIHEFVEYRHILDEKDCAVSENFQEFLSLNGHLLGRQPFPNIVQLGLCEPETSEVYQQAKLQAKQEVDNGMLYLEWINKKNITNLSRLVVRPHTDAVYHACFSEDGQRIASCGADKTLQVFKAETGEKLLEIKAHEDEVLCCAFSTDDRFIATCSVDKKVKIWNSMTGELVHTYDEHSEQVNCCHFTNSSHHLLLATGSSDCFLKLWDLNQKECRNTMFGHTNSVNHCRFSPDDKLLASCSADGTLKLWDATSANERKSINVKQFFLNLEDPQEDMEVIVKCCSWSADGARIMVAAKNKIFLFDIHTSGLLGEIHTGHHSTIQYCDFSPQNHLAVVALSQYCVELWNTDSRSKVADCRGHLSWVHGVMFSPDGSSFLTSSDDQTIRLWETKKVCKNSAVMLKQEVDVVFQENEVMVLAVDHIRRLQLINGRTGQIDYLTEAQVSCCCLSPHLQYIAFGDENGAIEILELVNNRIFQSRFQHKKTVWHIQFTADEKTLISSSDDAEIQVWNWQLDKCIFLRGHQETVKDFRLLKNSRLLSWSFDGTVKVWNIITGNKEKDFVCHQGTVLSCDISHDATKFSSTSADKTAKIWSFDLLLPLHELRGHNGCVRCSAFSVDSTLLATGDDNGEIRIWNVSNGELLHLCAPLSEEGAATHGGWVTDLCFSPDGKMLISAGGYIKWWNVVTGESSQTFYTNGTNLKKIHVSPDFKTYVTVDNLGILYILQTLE
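Material: reconstituted apoptosome with Apaf-1, cytochrome c, caspase-9, procaspase-3, dATP. Technique: Rh110 fluorescence intensity. Buffer or medium: pH 7.5 Hepes buffer with CHAPS, BSA, DTT. Times: 30 min plus 50 min, RT.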
MEKK2wt confirm: raises or lowers MEK5 binding to wildtype human MEKK2, retest; AID 1892; 5,900 tested, 2.4% active; binding response (% of control), % at 10 µM; bead flow cytometry, Alexa488-MEK5 binding to MEKK2 WT; actives lie on both sides; shares compounds with MEKK3 PB1 HTS; in the data active = binding response below about 16% or above about 210%; inactive = in between
MEKK2mut confirm: signal of MEK5 binding to mutant human MEKK2, retest. bead flow cytometry, Alexa488-MEK5 binding to MEKK2 mutant. AID 1893. shares compounds with MEKK3 PB1 HTS. percent response, % at 10 µM. 5,900 tested, 2% active; in the data active = percent response mostly above about 71%, no sharp cut-off; inactive = mostly below about 38%;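 note: higher means compound restores mutant binding toward wildtype level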
MEKK3 confirm: MEKK3-MEK5 PB1 inhibition, single concentration confirmation. shares compounds with MEKK3 PB1 HTS. bead flow cytometry, Alexa488-MEK5 binding to MEKK3; active compounds read low. binding response (% of control), % at 10 µM. 5,900 tested, 1.8% active. AID 1894;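 active = binding response below 72% of control, or above a set upper limit, though filed actives all read lower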;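 note: 100% = DMSO only wells and 0% = binding blocked by excess unlabeled MEK5; lower values mean stronger disruption of MEK5 binding to MEKK3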
Active calls of the source: *; ? = inconclusive; . = not tested or not shown; + = active, no number; [ ] = another dose, or the depositor's remark. This is a sample that favours compounds with a hit; in the whole collection about 3.1% have one here.

SMILES | MEKK2wt PB1 HTS | MEKK2 mut-MEK5 | MEKK3 PB1 HTS | UBC13 polyUb | PREPL inh | Apaf1 inhib | MEKK2wt confirm | MEKK2mut confirm | MEKK3 confirm
C=CCOC(=O)C1=C[C@@H](c2ccc(C(F)(F)F)cc2)C[C@@H](OCc2ccc(CO)cc2)O1 | 80 | -8 | 73 | 7 | 30 | 27 | . | . | .
COCC(=O)N/N=C/c1c(C)[nH]n(-c2ccccc2)c1=O | 103 | 0 | 101 | -9 | -4 | 22 | . | . | .
COc1ccccc1CNC(=O)CCNC(=O)Cn1cnc2ccccc2c1=O | -1.0*[inhibitor] | -9 | 0.0*[inhibitor] | -6 | -1 | -2 | 99 | -3 | 99
CN(C)CCN(C(=O)c1ccc(S(=O)(=O)N(C)c2ccccc2)cc1)c1nc2cc3c(cc2s1)OCCO3 | 106 | -5 | 95 | 38 | 3 | -16 | . | . | .
CCC(=O)NC(c1ccco1)c1cc(Cl)c2cccnc2c1O (centres undefined) | 95 | 0 | 100 | -22 | 17 | 15 | . | . | .
O=[N+]([O-])c1ccc(/C=C/C2=NN(c3ccccc3)C(c3ccco3)C2)o1 (centres undefined) | . | 44 | 15*[inhibitor] | . | . | . | 29 | -52 | 20*
O=S(=O)(c1cccc(F)c1)N1CCN(Cc2ccc3c(c2)OCO3)CC1 | 68 | -7 | 58*[inhibitor] | 9 | 9 | 3 | 104 | 10 | 107
CCOC(=O)c1cc(-c2cccnc2)nn1-c1ccccn1 | 117 | 5 | 111 | -5 | 8 | 13 | . | . | .
N#Cc1c(-c2ccccc2)nc(-c2ccccc2)nc1N1CCOCC1 | 98 | 5 | 100 | 17 | 5 | 15 | . | . | .
CCCCCCN(C(=O)CCCCCN1C(=O)NC(c2ccc(-c3ccccc3)cc2)C(C(=O)OCc2ccccc2)=C1C)C(C)C(=O)NCCCC (centres undefined) | 92 | -6 | 100 | 2 | 10 | 17 | . | . | .
Cc1nc(NC(=O)c2ccccc2)sc1-c1csc(NCCc2ccccc2)n1 | 69 | -14 | 49*[inhibitor] | 3 | 30 | 13 | 121 | 13 | 108
Cc1ccc(S(=O)(=O)NCCC(=O)N2CCC(C)CC2)cc1 | . | . | . | 2 | 3 | -3 | . | . | .
COc1ccccc1NS(=O)(=O)c1cccc(C(=O)N/N=C2\CC(=O)CC(C)(C)C2)c1 | 102 | -1 | 142* | 1 | 6 | 5 | 102 | 2 | 102
CC(=O)CSc1cc(C)nc2c(-c3ccccc3)c(C)nn12 | 122 | 22 | 129* | 0 | -3 | 0 | 97 | 2 | 104
O=C(c1cccs1)c1ccc(-c2cccs2)s1 | 61*[inhibitor] | -9 | 87 | ? | -14 | 22 | 91 | 1 | 100
CCN1CCN(Cc2ccc(NC(=O)c3ccc(C)c(NC(=O)c4cccc(-c5cn[nH]c(=O)c5)c4)c3)cc2C(F)(F)F)CC1 | 169* | 29* | 108 | 43 | -2 | 19 | 143 | 20 | 99
N#CC1=C(N)OC2=C(C(=O)CCC2)C12C(=O)N1CCCc3cccc2c31 (centres undefined) | 101 | 4 | 100 | 4 | -8 | -7 | . | . | .
CS(=O)(=O)c1ccc(Cl)c(NC(=O)CCN2C(=O)C3CC=CCC3C2=O)c1 (centres undefined) | . | . | . | -7 | -1 | 12 | . | . | .
CN(C(=O)COC(=O)c1ccc2ccccc2n1)C1CCCCC1 | . | . | . | 2 | 1 | -5 | . | . | .
CC(Nc1ccc2ccccc2c1)C(=O)N/N=C/c1ccncc1 (centres undefined) | . | . | . | -8 | 1 | -5 | . | . | .
Cc1ccc(Oc2ccc(NS(=O)(=O)c3cccc(C(=O)O)c3)cc2)cc1 | . | . | . | -10 | 5 | 1 | . | . | .
CN(C(=O)Cn1nnc(-c2ccccc2)n1)C1CCS(=O)(=O)C1 (centres undefined) | . | . | . | 7 | 0 | 3 | . | . | .
CC1(N2CCCCC2)C(=O)c2ccccc2C1=O | 106 | 0 | 138* | -3 | 0 | -22 | 106 | 2 | 103
COC(=O)Cc1cc(=O)n(-c2nc3ccccc3[nH]2)[nH]1 | 80 | -4 | 73*[inhibitor] | -34 | 7 | 5 | 98 | 0 | 101
CCc1ccc(C2=Nn3c(nnc3-c3cccs3)SC2)cc1 | 119 | 5 | 126* | -2 | -23 | 40 | 95 | -2 | 100
SMILES | MEKK2wt PB1 HTS | MEKK2 mut-MEK5 | MEKK3 PB1 HTS | UBC13 polyUb | PREPL inh | Apaf1 inhib | MEKK2wt confirm | MEKK2mut confirm | MEKK3 confirm
COc1cc(/C=C/C(=O)OCC(=O)N(C)C2CCS(=O)(=O)C2)ccc1OC(F)F (centres undefined) | 99 | -4 | 100 | -4 | 8 | -3 | . | . | .
CCN1C(=O)/C(=C/C=C2\C=CN(CC)c3ccccc32)SC1=S | 42*[inhibitor] | -6 | 75*[inhibitor] | . | 6 | . | 90 | -5 | 102
COc1ccc(C(=O)NCc2ccco2)cc1S(=O)(=O)NC1CC1 | . | . | . | -4 | 3 | 4 | . | . | .
COc1ccc(-c2cnnc(N/N=C/c3ccc(O)cc3)n2)cc1 | 117 | 0 | 128* | -22 | 3 | -35 | 102 | 3 | 100
CCOc1ccc(NC(=O)CSc2ncc(-c3ccc(F)cc3)n2Cc2ccco2)cc1 | 103 | 6 | 105 | -2 | 11 | 20 | . | . | .
O=C(CSc1n[nH]c(=O)n1Cc1ccco1)Nc1ccccc1 | 123 | 23 | 128* | 8 | -3 | -10 | 69 | -12 | 90
Cc1ccc(-c2[nH]nc3c2C(c2ccsc2)C(C#N)=C(N)O3)cc1 (centres undefined) | 97 | -2 | 101 | 6 | -5 | 14 | . | . | .
Cc1ccc2cc(CN(Cc3ccc4c(c3)OCO4)Cc3nnnn3Cc3ccco3)c(=O)[nH]c2c1C | 96 | 1 | 96 | 6 | -6 | 23 | . | . | .
CCCCOc1ccc(Br)cc1/C(C)=N/NC1=NCCN1 | 162* | 35* | 113 | 38 | 14 | 11 | 144 | 31 | 105
COc1ccc(S(=O)(=O)N2CCOCC2)cc1NC(=O)CCNC(=O)c1ccc([N+](=O)[O-])cc1 | . | . | . | -4 | -2 | -13 | . | . | .
CN(Cc1ccccc1NS(=O)(=O)c1ccc2ccccc2c1)C1CCCCC1 | 98 | 0 | 105 | -2 | -14 | 6 | . | . | .
COC(=O)c1nnn(-c2ccsc2C(=O)OC)c1C(=O)OC | 123 | 5 | 145* | -1 | -3 | -9 | 101 | -5 | 100
Cc1ccc(C(=O)N2CCN=C2SCc2ccc([N+](=O)[O-])cc2)cc1C | 82 | -4 | 64*[inhibitor] | 12 | -2 | 8 | 96 | -2 | 98
Cc1cccc2cncc(OCc3nnc(SC(F)F)n3C)c12 | 80 | -2 | 73*[inhibitor] | 7 | -6 | 4 | 107 | 5 | 108

Screens: PubChem, several laboratories
